According to publication PMC6380921 (Environmental science & technology, 2019):

Assays:
[1] = target: T1, recombinant human CYP3A4 (Homo sapiens, UniProt P08684); experiment: PCB biotransformation assay with recombinant human CYP3A4; assay type: in vitro ADME; details: racemic PCB 50 µM; 10 pmol P450/mL; 37°C
Procedure, shortened: (§1)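 Human P450 co-expressed with human CYP-reductase in E. coli, 10 pmol/mL, in 0.1 M phosphate pH 7.4 with 3 mM MgCl2 and NADPH-regenerating system (~1 mM NADPH final). After 5 min preincubation, racemic PCB added (50 µM final, DMSO ≤0.5% v/v); incubated up to 60 min at 37°C; stopped with ice-cold NaOH plus heating. OH-PCBs identified as methylated derivatives by high-resolution GC/TOF-MS in 60-min extracts. Control Bactosomes; triplicates.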

[2] = target: T2, recombinant human CYP1A2 (Homo sapiens, UniProt P05177); experiment: PCB biotransformation assay with recombinant human CYP1A2; assay type: in vitro ADME; details: racemic PCB 50 µM; 10 pmol P450/mL; 37°C
T2 sequence (P05177 1-516): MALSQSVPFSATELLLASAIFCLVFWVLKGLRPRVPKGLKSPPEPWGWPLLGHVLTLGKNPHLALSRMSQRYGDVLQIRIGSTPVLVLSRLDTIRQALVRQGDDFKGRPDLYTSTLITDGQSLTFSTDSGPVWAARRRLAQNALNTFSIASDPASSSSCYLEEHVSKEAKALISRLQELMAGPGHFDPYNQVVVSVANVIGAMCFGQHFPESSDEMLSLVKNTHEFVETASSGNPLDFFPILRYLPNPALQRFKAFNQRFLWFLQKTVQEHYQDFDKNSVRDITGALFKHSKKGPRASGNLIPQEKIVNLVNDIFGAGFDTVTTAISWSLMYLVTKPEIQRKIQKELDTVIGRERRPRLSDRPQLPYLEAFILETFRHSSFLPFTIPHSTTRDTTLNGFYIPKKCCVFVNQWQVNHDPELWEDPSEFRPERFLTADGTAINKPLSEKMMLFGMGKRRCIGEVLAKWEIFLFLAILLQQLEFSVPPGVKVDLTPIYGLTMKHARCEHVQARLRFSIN
Procedure, shortened: as §1

[3] = target: T3, recombinant human CYP2A6 (Homo sapiens, UniProt P11509); experiment: PCB biotransformation assay with recombinant human CYP2A6; assay type: in vitro ADME; details: for ratio of 3–103: 5–95: 4–95: 4’−95 (relative to 4’−95 = 1), recombinant CYP2A6: PCB 95 incubation; for metabolite as percent of ΣOH-PCBs of the parent PCB, CYP2A6: racemic PCB 50 µM, 10 pmol P450/mL, 37°C, mean ± SD; for enantiomeric fraction (EF) of OH-PCB metabolite, CYP2A6: EF = Area E1/(Area E1 + Area E2), 50 μM PCB, 60 min, 37 °C, 10 pmol/mL P450
T3 sequence (P11509 1-494): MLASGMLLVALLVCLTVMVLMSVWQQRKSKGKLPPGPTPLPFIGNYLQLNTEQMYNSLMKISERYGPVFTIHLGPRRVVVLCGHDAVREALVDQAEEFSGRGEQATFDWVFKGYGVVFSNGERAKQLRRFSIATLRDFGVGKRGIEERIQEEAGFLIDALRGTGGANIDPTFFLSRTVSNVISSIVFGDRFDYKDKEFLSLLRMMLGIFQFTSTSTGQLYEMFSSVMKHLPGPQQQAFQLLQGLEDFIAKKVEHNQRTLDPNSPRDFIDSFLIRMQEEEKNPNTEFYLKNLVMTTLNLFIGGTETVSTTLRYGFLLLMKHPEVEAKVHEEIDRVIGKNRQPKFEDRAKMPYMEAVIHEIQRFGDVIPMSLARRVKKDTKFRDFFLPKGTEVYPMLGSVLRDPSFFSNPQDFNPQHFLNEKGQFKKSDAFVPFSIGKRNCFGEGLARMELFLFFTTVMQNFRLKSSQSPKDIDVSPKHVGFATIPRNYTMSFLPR

[4] = test system: human liver microsomes (HLMs); details: cited from earlier work; for ratio of 3–103: 5–95: 4–95: 4’−95 (relative to 4’−95 = 1), HLMs: PCB 95 with HLMs; for enantiomeric fraction (EF) of 1,2-shift products, HLMs: incubations with HLMs; for enantiomeric fraction (EF) of 5-hydroxylated metabolites, HLMs: metabolism studies with HLMs
[5] = target: T4, recombinant human CYP2B6 (Homo sapiens, UniProt P20813); experiment: PCB biotransformation assay with recombinant human CYP2B6; assay type: in vitro ADME; details: for enantiomeric fraction (EF) of OH-PCB metabolite, CYP2B6: EF = Area E1/(Area E1 + Area E2), 50 μM PCB, 60 min, 37 °C, 10 pmol/mL P450; for metabolite as percent of ΣOH-PCBs of the parent PCB, CYP2B6: racemic PCB 50 µM, 10 pmol P450/mL, 37°C, mean ± SD
T4 sequence (P20813 1-491): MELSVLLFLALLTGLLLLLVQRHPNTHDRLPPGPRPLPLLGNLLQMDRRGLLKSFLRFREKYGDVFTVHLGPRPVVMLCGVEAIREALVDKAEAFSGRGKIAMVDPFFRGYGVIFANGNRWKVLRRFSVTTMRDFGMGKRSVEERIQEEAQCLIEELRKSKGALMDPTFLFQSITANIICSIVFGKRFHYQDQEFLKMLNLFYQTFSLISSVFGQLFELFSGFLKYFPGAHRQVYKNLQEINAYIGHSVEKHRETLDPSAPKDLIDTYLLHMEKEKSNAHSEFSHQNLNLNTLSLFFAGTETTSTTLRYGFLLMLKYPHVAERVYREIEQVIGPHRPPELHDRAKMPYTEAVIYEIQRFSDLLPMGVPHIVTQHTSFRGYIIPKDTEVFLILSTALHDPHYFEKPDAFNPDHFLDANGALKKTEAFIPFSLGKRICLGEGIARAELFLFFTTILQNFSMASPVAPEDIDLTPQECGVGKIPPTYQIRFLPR

[6] = target: recombinant human CYP2E1 (Homo sapiens, UniProt P05181); details: cited from earlier work
[7] = target: T4, recombinant human CYP2B6; details: cited from earlier work
[8] = target: T1, recombinant human CYP3A4; details: cited from earlier work
[9] = target: T2, recombinant human CYP1A2; details: cited from earlier work

T1 sequence (P08684 whole entry): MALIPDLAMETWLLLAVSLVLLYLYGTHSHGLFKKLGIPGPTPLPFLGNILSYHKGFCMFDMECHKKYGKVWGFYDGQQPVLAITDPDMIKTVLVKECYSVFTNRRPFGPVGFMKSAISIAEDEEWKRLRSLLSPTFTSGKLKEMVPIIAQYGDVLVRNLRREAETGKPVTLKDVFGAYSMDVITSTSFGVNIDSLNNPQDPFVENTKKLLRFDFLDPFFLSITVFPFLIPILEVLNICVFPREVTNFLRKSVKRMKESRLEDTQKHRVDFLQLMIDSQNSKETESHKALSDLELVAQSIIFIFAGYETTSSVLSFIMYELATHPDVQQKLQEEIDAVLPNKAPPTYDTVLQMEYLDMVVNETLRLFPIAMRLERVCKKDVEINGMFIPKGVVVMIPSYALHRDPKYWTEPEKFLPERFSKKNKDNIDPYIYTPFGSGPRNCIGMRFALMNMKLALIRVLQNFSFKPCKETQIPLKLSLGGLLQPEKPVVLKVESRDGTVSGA
recombinant human CYP2E1, sequence (P05181 whole entry): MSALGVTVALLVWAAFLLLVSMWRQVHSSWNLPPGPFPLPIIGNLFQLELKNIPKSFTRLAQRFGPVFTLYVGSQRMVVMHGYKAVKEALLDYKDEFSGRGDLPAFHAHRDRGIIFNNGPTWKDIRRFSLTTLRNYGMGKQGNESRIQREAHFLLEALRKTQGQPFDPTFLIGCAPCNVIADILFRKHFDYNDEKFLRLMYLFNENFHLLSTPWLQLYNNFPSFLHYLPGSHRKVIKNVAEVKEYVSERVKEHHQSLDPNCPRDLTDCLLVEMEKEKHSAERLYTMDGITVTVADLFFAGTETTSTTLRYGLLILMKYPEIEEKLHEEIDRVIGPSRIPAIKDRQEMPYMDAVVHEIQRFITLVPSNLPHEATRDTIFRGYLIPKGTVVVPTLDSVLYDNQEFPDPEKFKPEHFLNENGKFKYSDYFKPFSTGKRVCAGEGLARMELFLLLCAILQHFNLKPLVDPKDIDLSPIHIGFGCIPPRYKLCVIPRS

Clc1ccc(-c2c(Cl)ccc(Cl)c2Cl)c(Cl)c1 [PCB 91, 2,2’,3,4’,6-pentachlorobiphenyl]
OH-PCB metabolites detected in incubations with CYP3A4 [1]: no metabolites were detected
OH-PCB metabolites detected in incubations with CYP1A2 [2]: no metabolites were detected

Oc1cc(Cl)c(Cl)c(-c2cc(Cl)ccc2Cl)c1Cl [5–95]
ratio of 3–103: 5–95: 4–95: 4’−95 (relative to 4’−95 = 1), recombinant CYP2A6 [3]: 0.04
ratio of 3–103: 5–95: 4–95: 4’−95 (relative to 4’−95 = 1), HLMs [4]: 0.06
formation rate by CYP2B6, times lower compared to CYP2A6 ([5]; PCB 95 incubation): 2 times

Clc1ccc(Cl)c(-c2cc(Cl)ccc2Cl)c1 [PCB 52, 2,2’,5,5’-tetrachlorobiphenyl]
oxidation by CYP2E1, earlier studies [6]: did not observe any oxidation
oxidation by CYP2B6, earlier studies [7]: did not observe any oxidation
metabolism by recombinant CYP3A4, earlier studies [8]: did not metabolize
metabolism by recombinant CYP1A2, earlier studies [9]: did not metabolize

Oc1c(Cl)cc(Cl)c(-c2ccc(Cl)c(Cl)c2Cl)c1Cl [3’−140]
metabolite as percent of ΣOH-PCBs of the parent PCB, CYP2A6 [3]: 67 ± 1%
enantiomeric fraction (EF) of 1,2-shift products, HLMs [4]: 0.84

Clc1ccc(-c2c(Cl)ccc(Cl)c2Cl)c(Cl)c1Cl [PCB 132, 2,2’,3,3’,4,6’-hexachlorobiphenyl]
OH-PCB metabolites detected in incubations with CYP3A4 [1]: no metabolites were detected
OH-PCB metabolites detected in incubations with CYP1A2 [2]: no metabolites were detected

Oc1c(Cl)cc(Cl)c(-c2cc(Cl)ccc2Cl)c1Cl [3–103]
enantiomeric fraction (EF) of OH-PCB metabolite, CYP2A6 [3]: 0.99
ratio of 3–103: 5–95: 4–95: 4’−95 (relative to 4’−95 = 1), recombinant CYP2A6 [3]: 0.11
ratio of 3–103: 5–95: 4–95: 4’−95 (relative to 4’−95 = 1), HLMs [4]: 0.11

Oc1cc(Cl)c(Cl)c(-c2c(Cl)ccc(Cl)c2Cl)c1Cl [5–136]
ratio of 5–136: 4–136 (4–136 = 1) formed with CYP2A6 ([3]; PCB 136 incubation): 0.3
ratio of 5–136: 4–136 (4–136 = 1), HLMs ([4]; PCB 136 with HLMs): 0.39
ratio of 5–136: 4–136 (4–136 = 1), HLMs, earlier study ([4]; PCB 136 with HLMs): 1.3
enantiomeric fraction (EF) of 5-hydroxylated metabolites, HLMs [4]: 0.31
enantiomeric fraction (EF) of OH-PCB metabolite, CYP2B6 [5]: 0.50
metabolite as percent of ΣOH-PCBs of the parent PCB, CYP2B6 [5]: 94 ± 0.3%

Oc1cc(Cl)c(-c2c(Cl)ccc(Cl)c2Cl)c(Cl)c1Cl [4–136]
enantiomeric fraction (EF) of OH-PCB metabolite, CYP2A6 [3]: 0.10
metabolite as percent of ΣOH-PCBs of the parent PCB, CYP2A6 [3]: 64 ± 2%

Clc1ccc(Cl)c(-c2c(Cl)ccc(Cl)c2Cl)c1 [PCB 95, 2,2’,3,5’,6-pentachlorobiphenyl]
oxidation by CYP2E1, earlier studies [6]: did not observe any oxidation
OH-PCB metabolites detected in incubations with CYP3A4 [1]: no metabolites were detected
oxidation by CYP2B6, earlier studies [7]: did not observe any oxidation
metabolism by recombinant CYP3A4, earlier studies [8]: did not metabolize
metabolism by recombinant CYP1A2, earlier studies [9]: did not metabolize
OH-PCB metabolites detected in incubations with CYP1A2 [2]: no metabolites were detected

Oc1cc(Cl)c(Cl)c(-c2ccc(Cl)cc2Cl)c1Cl [5–91]
enantiomeric fraction (EF) of 5-hydroxylated metabolites, HLMs [4]: 0.47
enantiomeric fraction (EF) of OH-PCB metabolite, CYP2B6 [5]: 0.49
metabolite as percent of ΣOH-PCBs of the parent PCB, CYP2B6 [5]: 98.4 ± 0.1%

Clc1ccc(Cl)c(-c2c(Cl)ccc(Cl)c2Cl)c1Cl [PCB 136, 2,2’,3,3’,6,6’-hexachlorobiphenyl]
OH-PCB metabolites detected in incubations with CYP3A4 [1]: no metabolites were detected
OH-PCB metabolites detected in incubations with CYP1A2 [2]: no metabolites were detected

Oc1c(Cl)cc(Cl)c(-c2ccc(Cl)cc2Cl)c1Cl [3–100]
enantiomeric fraction (EF) of OH-PCB metabolite, CYP2A6 [3]: 0.92
metabolite as percent of ΣOH-PCBs of the parent PCB, CYP2A6 [3]: 81 ± 2%
enantiomeric fraction (EF) of 1,2-shift products, HLMs [4]: 0.85

Oc1cc(Cl)c(Cl)c(-c2ccc(Cl)c(Cl)c2Cl)c1Cl [5’−132]
enantiomeric fraction (EF) of 5-hydroxylated metabolites, HLMs [4]: 0.19
enantiomeric fraction (EF) of OH-PCB metabolite, CYP2B6 [5]: 0.32
metabolite as percent of ΣOH-PCBs of the parent PCB, CYP2B6 [5]: 81 ± 7%

Oc1cc(Cl)c(-c2ccc(Cl)cc2Cl)c(Cl)c1Cl [4–91]
enantiomeric fraction (EF) of OH-PCB metabolite, CYP2A6 [3]: 0.39
enantiomeric fraction (EF) of OH-PCB metabolite, CYP2B6 [5]: 0.60
